Results from ChEMBL document CHEMBL2384939, “Synthesis of pyrazolo[1,5-a]pyrimidine linked aminobenzothiazole conjugates as potential anticancer agents” (Bioorg Med Chem Lett, 2013).
Active and inactive are the calls of the source. The rule behind the calls is not given here.

Key:
A549 [1] = experiment: Induction of apoptosis in human A549 cells assessed as activation of caspase-3 at 1 to 2 uM after 48 hrs by ELISA relative to control; type: functional, cell-based
Method in brief: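 A549 lung cancer cells exposed to 1 and 2 µM compound for 48 h, with roscovitine as positive control. Pellets lysed for 15 min, and supernatant caspase-3 activity read by a commercial colorimetric kit relative to untreated control. Values are mean ± SD of two experiments run in triplicate.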

A549 [2] = experiment: Induction of apoptosis in human A549 cells assessed as nuclear fragmentation at 2 uM after 48 hrs by Hoechst staining assay; type: functional, cell-based
Method in brief: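 A549 cells (10,000 per 18-mm coverslip) grown 24 h, then given 2 µM compound for 48 h, with 0.001% DMSO vehicle and roscovitine controls. Hoechst 33258 (0.5 mg/mL) in 4% paraformaldehyde was added for 30 min. Randomly chosen fields were imaged by fluorescence microscopy and apoptotic cells scored manually by cytoplasmic condensation, apoptotic bodies and nuclear fragmentation.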

A549 [3] = experiment: Induction of apoptosis in human A549 cells assessed as reduction of Cdk1 expression at 2 uM after 48 hrs by Western blot analysis; type: functional, cell-based
Method in brief: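 5×10^5 A549 cells grown 24 h, then treated with 2 µM compound for 48 h. Lysis in ice-cold RIPA with protease inhibitors, protein by Bradford, 50 µg per lane on 12% SDS-PAGE, PVDF transfer. Probed overnight at 4 °C with mouse monoclonal anti-Cdk1, β-actin as loading control, chemiluminescent detection.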

A549 [4] = experiment: Cell cycle arrest at human A549 cells assessed as accumulation at G2/M phase at 1 uM after 48 hrs by propidium iodide-staining-based FACS flow cytometric analysis (reference value: 13.17%); type: functional
A549 [5] = experiment: Cell cycle arrest at human A549 cells assessed as accumulation at G2/M phase at 2 uM after 48 hrs by propidium iodide-staining-based FACS flow cytometric analysis (reference value: 13.17%); type: functional
A549 [6] = experiment: Cell cycle arrest at human A549 cells assessed as accumulation at S phase at 1 uM after 48 hrs by propidium iodide-staining-based FACS flow cytometric analysis (reference value: 4.48%); type: functional
A549 [7] = experiment: Cell cycle arrest at human A549 cells assessed as accumulation at S phase at 2 uM after 48 hrs by propidium iodide-staining-based FACS flow cytometric analysis (reference value: 4.48%); type: functional
HeLa = experiment: Cytotoxicity against human HeLa cells after 48 hrs by MTT assay; type: functional, cell-based
Method in brief: (§1)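 MTT assay: […] were plated in DMEM with 10% FBS and incubated for 24 h at 37 °C under CO2. Compounds diluted in culture medium were added alongside a vehicle control for 48 h. MTT (10 µl of a 5 mg/ml stock) was added for a further 4 h. The supernatant was then removed, the formazan dissolved in DMSO, and absorbance read at 540 nm. IC50 was derived.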

MDA-MB-468 = experiment: Cytotoxicity against human MDA-MB-468 cells after 48 hrs by MTT assay; type: functional; settings: MDA-MB-468, 48 h
T47D = experiment: Cytotoxicity against human T47D cells after 48 hrs by MTT assay; type: functional
A549 [8] = experiment: Cell cycle arrest at human A549 cells assessed as accumulation at sub G1 phase at 2 uM after 48 hrs by propidium iodide-staining-based FACS flow cytometric analysis (reference value: 1.02%); type: functional
BT-549 = experiment: Cytotoxicity against human BT549 cells after 48 hrs by MTT assay; type: functional; settings: BT-549, 48 h
Hs-578T = experiment: Cytotoxicity against human Hs578T cells after 48 hrs by MTT assay; type: functional
MDA-MB-231 = experiment: Cytotoxicity against human MDA-MB-231 cells after 48 hrs by MTT assay; type: functional; settings: MDA-MB-231, 48 h
TK-10 = experiment: Cytotoxicity against human TK10 cells after 48 hrs by MTT assay; type: functional; settings: TK-10, 48 h
SN12C = experiment: Cytotoxicity against human SN12C cells after 48 hrs by MTT assay; type: functional
RXF 393 = experiment: Cytotoxicity against human RXF393 cells after 48 hrs by MTT assay; type: functional; settings: RXF 393, 48 h
ACHN = experiment: Cytotoxicity against human ACHN cells after 48 hrs by MTT assay; type: functional, cell-based; method in brief: as §1
A498 = experiment: Cytotoxicity against human A498 cells after 48 hrs by MTT assay; type: functional; settings: A498, 48 h
OVCAR-8 = experiment: Cytotoxicity against human OVCAR8 cells after 48 hrs by MTT assay; type: functional; settings: OVCAR-8, 48 h
OVCAR-3 = experiment: Cytotoxicity against human OVCAR3 cells after 48 hrs by MTT assay; type: functional; settings: OVCAR-3, 48 h
UACC-62 = experiment: Cytotoxicity against human UACC62 cells after 48 hrs by MTT assay; type: functional; settings: UACC-62, 48 h
IGROV-1 = experiment: Cytotoxicity against human IGROV1 cells after 48 hrs by MTT assay; type: functional; settings: IGROV-1, 48 h
SK-MEL-2 = experiment: Cytotoxicity against human SK-MEL-2 cells after 48 hrs by MTT assay; type: functional; settings: SK-MEL-2, 48 h
A549 [9] = experiment: Cell cycle arrest at human A549 cells assessed as accumulation at sub G1 phase at 1 uM after 48 hrs by propidium iodide-staining-based FACS flow cytometric analysis (reference value: 1.02%); type: functional
M14 = experiment: Cytotoxicity against human M14 cells after 48 hrs by MTT assay; type: functional; settings: M14, 48 h
U-251 = experiment: Cytotoxicity against human U251 cells after 48 hrs by MTT assay; type: functional; settings: U-251, 48 h
SNB-75 = experiment: Cytotoxicity against human SNB75 cells after 48 hrs by MTT assay; type: functional; settings: SNB-75, 48 h
SNB-19 = experiment: Cytotoxicity against human SNB19 cells after 48 hrs by MTT assay; type: functional; settings: SNB-19, 48 h
SF-295 = experiment: Cytotoxicity against human SF295 cells after 48 hrs by MTT assay; type: functional; settings: SF-295, 48 h
HCT-116 = experiment: Cytotoxicity against human HCT116 cells after 48 hrs by MTT assay; type: functional; settings: HCT-116, 48 h
NCI-H460 = experiment: Cytotoxicity against human NCI-H460 cells after 48 hrs by MTT assay; type: functional; settings: NCI-H460, 48 h
HOP-92 = experiment: Cytotoxicity against human HOP92 cells after 48 hrs by MTT assay; type: functional; settings: HOP-92, 48 h
NCI-H226 = experiment: Cytotoxicity against human NCI-H226 cells after 48 hrs by MTT assay; type: functional; settings: NCI-H226, 48 h
HOP-62 = experiment: Cytotoxicity against human HOP62 cells after 48 hrs by MTT assay; type: functional; settings: HOP-62, 48 h
A549 [10] = experiment: Cytotoxicity against human A549 cells after 48 hrs by MTT assay; type: functional, cell-based; settings: A549, 48 h; method in brief: as §1
A549 [11] = experiment: Cell cycle arrest at human A549 cells assessed as accumulation at G0/G1 phase at 2 uM after 48 hrs by propidium iodide-staining-based FACS flow cytometric analysis (reference value: 81.33%); type: functional
SR = experiment: Cytotoxicity against human SR cells after 48 hrs by MTT assay; type: functional
K562 = experiment: Cytotoxicity against human K562 cells after 48 hrs by MTT assay; type: functional; settings: K562, 48 h

`COc1cc(-c2cc(C(=O)Nc3nc4ccccc4s3)nc3cc(-c4ccccc4)nn23)cc(OC)c1OC` was tested, and the Activity (A549 [1]) was “Active”, the Activity (A549 [2]) was “Active” and the Activity (A549 [3]) was “Active”. The Activity (A549 [4]) was 40.05%, the Activity (A549 [5]) was 52.45% and the Activity (A549 [6]) was 5.9%. It also gave an Activity (A549 [7]) of 6.32%, an IC50 (HeLa) of 7.07 µM and a GI50 (MDA-MB-468) of 13.9 µM. It also gave a GI50 (T47D) of 21.4 µM, an Activity (A549 [8]) of 9.05% and a GI50 (BT-549) of 6.3 µM. The GI50 (Hs-578T) was 4.7 µM, the GI50 (MDA-MB-231) was 5.6 µM and the GI50 (TK-10) was 11.9 µM. For the same compound, the GI50 (SN12C) was 85 µM, the GI50 (RXF 393) was 6.2 µM and the GI50 (ACHN) was 45.7 µM. It also gave an IC50 (ACHN) of 4.36 µM, a GI50 (A498) of 9.2 µM and a GI50 (OVCAR-8) of 5.3 µM. The GI50 (OVCAR-3) was 13.3 µM, the GI50 (UACC-62) was 14.4 µM and the GI50 (IGROV-1) was 56 µM. For the same compound, the GI50 (SK-MEL-2) was 11.2 µM, the Activity (A549 [9]) was 11.77% and the GI50 (M14) was 2.3 µM. It also gave a GI50 (U-251) of 5.1 µM, a GI50 (SNB-75) of 2.7 µM and a GI50 (SNB-19) of 16.7 µM. For the same compound, the GI50 (SF-295) was 10.6 µM, the GI50 (HCT-116) was 4.5 µM and the GI50 (NCI-H460) was 29 µM. It also gave a GI50 (HOP-92) of 0.7 µM, a GI50 (NCI-H226) of 27 µM and a GI50 (HOP-62) of 9.8 µM. For the same compound, the IC50 (A549 [10]) was 2.01 µM, the Activity (A549 [11]) was 32.18% and the GI50 (SR) was 19.7 µM. The GI50 (K562) was 25 µM.

For `O=C(Nc1nc2ccccc2s1)c1cc(-c2ccc(F)cc2)n2nc(-c3ccccc3)cc2n1`, the Activity (A549 [1]) was “Active”, the Activity (A549 [2]) was “Active” and the Activity (A549 [3]) was “Active”. It also gave an Activity (A549 [4]) of 44.54%, an Activity (A549 [5]) of 64.7% and an Activity (A549 [6]) of 6.1%. The Activity (A549 [7]) was 6.8%, the IC50 (HeLa) was 2.63 µM and the GI50 (MDA-MB-468) was 5.1 µM. For the same compound, the GI50 (T47D) was 3.3 µM, the Activity (A549 [8]) was 3.75% and the GI50 (BT-549) was 2 µM. It also gave a GI50 (Hs-578T) of 2.2 µM, a GI50 (MDA-MB-231) of 2.3 µM and a GI50 (TK-10) of 2.4 µM. It also gave a GI50 (SN12C) of 6.4 µM, a GI50 (RXF 393) of 2.5 µM and a GI50 (ACHN) of 2.2 µM. For the same compound, the IC50 (ACHN) was 3.46 µM, the GI50 (A498) was 1.8 µM and the GI50 (OVCAR-8) was 2.1 µM. The GI50 (OVCAR-3) was 1.9 µM, the GI50 (UACC-62) was 3.7 µM and the GI50 (IGROV-1) was 4.3 µM. It also gave a GI50 (SK-MEL-2) of 3.1 µM, an Activity (A549 [9]) of 4.01% and a GI50 (M14) of 3.1 µM. For the same compound, the GI50 (U-251) was 2 µM, the GI50 (SNB-75) was 1.7 µM and the GI50 (SNB-19) was 5.2 µM. It also gave a GI50 (SF-295) of 4.1 µM, a GI50 (HCT-116) of 2.7 µM and a GI50 (NCI-H460) of 2.1 µM. For the same compound, the GI50 (HOP-92) was 1.6 µM, the GI50 (NCI-H226) was 6.3 µM and the GI50 (HOP-62) was 2.2 µM. For the same compound, the GI50 (A549 [10]) was 2.7 µM, the IC50 (A549 [10]) was 1.94 µM and the Activity (A549 [11]) was 28.75%. For the same compound, the GI50 (SR) was 3.9 µM and the GI50 (K562) was 4.2 µM.
